Measurements from ChEMBL document CHEMBL3745677, “Discovery of 6-(4-{[5-Cyclopropyl-3-(2,6-dichlorophenyl)isoxazol-4-yl]methoxy}piperidin-1-yl)-1-methyl-1H-indole-3-carboxylic Acid: A Novel FXR Agonist for the Treatment of Dyslipidemia” (J Med Chem, 2015).

What was measured:
[1] = Terminal half life in beagle dog at 1 mg/kg, iv by LC-MS/MS analysis; format: ADME, organism-based, Canis lupus familiaris; settings: in vivo, read-out: beta t1/2 (converted)
Outline: (§1)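 Intravenous dose given in 5% Solutol / 5% EtOH in saline (1 mg/kg rat and dog, 0.91 mpk monkey). Plasma samples collected and analyzed by LC-MS/MS; parameters reported as mean ± SD, N=2-3.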

[2] = system: Mus musculus; test: Antidyslipidemic activity in western-diet fed mouse expressing LDL-receptor (-/-) assessed as decrease in total cholesterol level at 1 mg/kg qd for a week administered via gavage […]; format: functional; settings: po
Outline: (§2)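 Male LDLR null mice, six per group, were gavaged once daily for one week with compound (in situ sodium salt) or vehicle (5% Solutol, 5% EtOH, 1% wt/v CMC) at 5 mL/kg. On day 7 they were bled by cardiac puncture under CO2 anaesthesia. Serum cholesterol and triglycerides were measured enzymatically on a clinical chemistry analyser (mean ± SD, n=6). ED50 was obtained by nonlinear regression.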

[3] = Initial plasma concentration in Sprague-Dawley rat at 1 mg/kg, iv by LC-MS/MS analysis; format: ADME, organism-based; outline: as §1
[4] = AUC (0 to 24 hrs) in Sprague-Dawley rat at 1 mg/kg, iv by LC-MS/MS analysis; format: ADME, organism-based; design: dose 1 mg/kg, time < 24 hr, route intravenous; settings: in vivo
Outline: (§3)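 Sprague Dawley rats, Beagle dogs and Cynomolgus monkeys were dosed IV at 1 mg/kg (rat, dog) or 0.91 mpk (monkey) in 5% Solutol/5% EtOH in saline. Oral/nasogastric dosing was 3 mpk in 1.0% CMC/0.25% PS80/0.05% antifoam in purified water. Samples were processed to plasma and analysed by LC-MS/MS; values are mean ± SD, N=2-3.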

[5] = system: Rattus norvegicus; test: Antidyslipidemic activity in ZDF rat assessed as VLDL level at 10 mg/kg for 9 days by FPLC analysis (reference value: 35 mg/dL); format: functional, Zucker
[6] = Terminal half life in beagle dog at 3 mg/kg, po by LC-MS/MS analysis; format: ADME, organism-based, Canis lupus familiaris; settings: in vivo, read-out: beta t1/2 (converted)
Outline: (§4)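 Oral/nasogastric dosing at 3 mpk in 1.0% CMC/0.25% PS80/0.05% antifoam in purified water. Plasma samples collected and analyzed by LC-MS/MS; parameters reported as mean ± SD, N=2-3.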

[7] = system: Mus musculus; test: Antidyslipidemic activity in western-diet fed mouse expressing LDL-receptor (-/-) assessed as decrease in low density lipoprotein level at 30 mg/kg qd for a week administered via gavage by FPLC analysis; format: functional; settings: po
Outline: (§5)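 LDLR null male mice, six per group, were dosed by gavage once daily for one week (vehicle 5% Solutol, 5% EtOH, 1% wt/v CMC; 5 mL/kg). Serum was collected by cardiac puncture on day 7 under CO2 anaesthesia. Pooled serum from each treatment group was fractionated by FPLC to quantify VLDL and LDL.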

[8] = system: Mus musculus; test: Antidyslipidemic activity in western-diet fed mouse expressing LDL-receptor (-/-) assessed as decrease in low density lipoprotein level at 3 mg/kg qd for a week administered via gavage by FPLC analysis; format: functional; settings: po; outline: as §5
[9] = AUC (0 to 24 hrs) in beagle dog at 3 mg/kg, po by LC-MS/MS analysis; format: ADME, organism-based, Canis lupus familiaris; design: dose 3 mg/kg, time < 24 hr, route oral; settings: in vivo; outline: as §3
[10] = Tmax in beagle dog at 3 mg/kg, po by LC-MS/MS analysis; format: ADME, organism-based, Canis lupus familiaris; settings: in vivo; outline: as §4
[11] = target: T1, Progesterone receptor (Homo sapiens, UniProt P06401); test: Agonist activity at progesterone receptor (unknown origin) expressed in HEK293 cells assessed as transcriptional activation; format: cell-based
T1 sequence (P06401 whole entry): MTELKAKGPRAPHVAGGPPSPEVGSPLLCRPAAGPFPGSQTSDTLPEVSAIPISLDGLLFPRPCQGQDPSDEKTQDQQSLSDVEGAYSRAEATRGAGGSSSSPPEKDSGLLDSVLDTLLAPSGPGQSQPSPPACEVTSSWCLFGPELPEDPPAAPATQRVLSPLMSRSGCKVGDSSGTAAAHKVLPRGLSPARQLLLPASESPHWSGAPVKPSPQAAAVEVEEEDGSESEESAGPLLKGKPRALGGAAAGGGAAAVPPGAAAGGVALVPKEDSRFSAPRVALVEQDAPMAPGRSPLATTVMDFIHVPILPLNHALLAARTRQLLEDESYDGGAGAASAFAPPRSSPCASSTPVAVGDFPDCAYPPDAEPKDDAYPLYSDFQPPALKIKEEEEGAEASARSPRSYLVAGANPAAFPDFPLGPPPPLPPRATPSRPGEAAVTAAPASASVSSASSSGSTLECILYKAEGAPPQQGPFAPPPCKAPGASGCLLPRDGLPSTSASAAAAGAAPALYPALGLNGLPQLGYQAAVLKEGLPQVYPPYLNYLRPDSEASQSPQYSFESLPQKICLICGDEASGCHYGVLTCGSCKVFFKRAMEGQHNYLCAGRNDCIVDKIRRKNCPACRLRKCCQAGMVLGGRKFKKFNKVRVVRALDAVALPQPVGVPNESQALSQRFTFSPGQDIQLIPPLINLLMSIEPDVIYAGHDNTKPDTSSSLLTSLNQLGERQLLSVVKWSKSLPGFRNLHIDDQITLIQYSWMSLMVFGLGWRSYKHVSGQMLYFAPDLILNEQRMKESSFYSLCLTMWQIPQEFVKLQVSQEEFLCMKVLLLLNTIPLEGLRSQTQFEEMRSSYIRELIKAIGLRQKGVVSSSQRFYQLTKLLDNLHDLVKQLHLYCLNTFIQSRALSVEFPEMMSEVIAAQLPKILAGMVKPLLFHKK

[12] = Cmax in rat at ED50 dose for lipid modulation; format: ADME, organism-based; settings: in vivo
[13] = system: Rattus norvegicus; test: Antidyslipidemic activity in ZDF rat assessed as LDL/IgHDL level at 30 mg/kg for 9 days by FPLC analysis (reference value: 17.8 mg/dL); format: functional, Zucker
[14] = system: Mus musculus; test: Antidyslipidemic activity in western-diet fed mouse expressing LDL-receptor (-/-) assessed as decrease in total cholesterol level administered once daily for a week via gavage […]; format: functional; settings: po; outline: as §2
[15] = AUC (0 to 24 hrs) in cynomolgus monkey at 3 mg/kg, po by LC-MS/MS analysis; format: ADME, organism-based, Macaca fascicularis; design: time < 24 hr, dose 3 mg/kg, route oral; settings: in vivo; outline: as §3
[16] = system: Mus musculus; test: Antidyslipidemic activity in western-diet fed mouse expressing LDL-receptor (-/-) assessed as decrease in very-low density lipoprotein level at 3 mg/kg qd for a week administered via gavage by FPLC analysis; format: functional; settings: po; outline: as §5
[17] = system: Mus musculus; test: Antidyslipidemic activity in western-diet fed mouse expressing LDL-receptor (-/-) assessed as decrease in total cholesterol level at 30 mg/kg qd for a week administered via gavage […]; format: functional; settings: po; outline: as §2
[18] = Clearance in Sprague-Dawley rat at 1 mg/kg, iv by LC-MS/MS analysis; format: ADME, organism-based; settings: in vivo; outline: as §3
[19] = system: Rattus norvegicus; test: Antidyslipidemic activity in ZDF rat assessed as LDL/IgHDL level at 10 mg/kg cotreated with 0.3 mg/kg rosiglitazone for 9 days by FPLC analysis (reference value: 17.8 mg/dL); format: functional, Zucker
[20] = Cmax in beagle dog at 3 mg/kg, po by LC-MS/MS analysis; format: ADME, organism-based, Canis lupus familiaris; design: dose 3 mg/kg, route oral; settings: in vivo; outline: as §3
[21] = system: Rattus norvegicus; test: Antidyslipidemic activity in ZDF rat assessed as HDL level at 10 mg/kg for 9 days by FPLC analysis (reference value: 48.3 mg/dL); format: functional, Zucker
[22] = system: Mus musculus; test: Antidyslipidemic activity in western-diet fed mouse expressing LDL-receptor (-/-) assessed as decrease in total cholesterol level at 10 mg/kg qd for a week administered via gavage […]; format: functional; settings: po; outline: as §2

Compound `Cn1cc(C(=O)O)c2ccc(N3CCC(OCc4c(-c5c(Cl)cccc5Cl)noc4C4CC4)CC3)cc21` [TERN-101] has a half-life [1] of 10 h, an inhibition in vivo at 1 mg/kg [2] of 37% and a C0 [3] of 2530 ng/mL. For the same compound, the AUC(0-t) at 24 h [4] was 577 ng·h/mL, the Activity [5] was 18.2 mg/dL and the half-life [6] was 7 h. The inhibition in vivo at 30 mg/kg [7] was 62%, the inhibition in vivo at 3 mg/kg [8] was 15% and the AUC(0-t) at 24 h [9] was 4690 ng·h/mL. For the same compound, the Tmax [10] was 0.75 h, the EC50 [11] was > 10 µM and the Cmax [12] was 4.62 ng/mL. It also gave an Activity [13] of 18.6 mg/dL, an ED50 [14] of 2 mg/kg and an AUC(0-t) at 24 h [15] of 1810 ng·h/mL. It also gave an inhibition in vivo at 3 mg/kg [16] of 78%, an inhibition in vivo at 30 mg/kg [17] of 83% and a clearance [18] of 30 mL/min/kg. It also gave an Activity [19] of 20.3 mg/dL, a Cmax [20] of 1240 ng/mL and an Activity [21] of 74.4 mg/dL. The inhibition in vivo at 10 mg/kg [22] was 80%.
